The text below walks through data of PMC8014925 (ACS Omega, 2021).

One assay deals with arylsulfatase. Nature of the assay: Arylsulfatase inhibition assay. Type of assay: biochemical, Helix pomatia. Particulars: for reversibility of inhibition of arylsulfatase: enzyme activity vs enzyme concentration at four inhibitor concentrations; for type of inhibition of arylsulfatase: Lineweaver–Burk plot.
Another assay relates to β-glucuronidase. The assay can be described thus: β-Glucuronidase inhibition assay. Particulars: for reversibility of inhibition of β-glucuronidase: enzyme activity vs enzyme concentration at four inhibitor concentrations. It counts as biochemical, H. pomatia. In a few lines:
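H. pomatia β-glucuronidase (type H-1), stock 10 U/mL in 0.5 M Tris-HCl pH 7.0. Incubated 1 h at 37 °C in 0.1 M phosphate buffer pH 7.0 with pNPG (5 mM stock) and test compound or water control. Stopped with 0.5 M NaOH; pNP read at 400 nm. Final H2O2 1–10,000 μM; NaClO and PAA 1–1000 μM. Triplicates; % inhibition relative to control without test compound.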

A further assay concerns estrogenic potency. Particulars: cited from earlier work.

In general, IC50 refers to the point on the concentration scale where inhibition reaches its midpoint. On to `OCl` [hypochlorite], for which, in the assay with arylsulfatase, the “reversibility of inhibition of arylsulfatase” value was “irreversible”. Further, on arylsulfatase (read-out: IC50 on arylsulfatase at pH 5.0, pH 5.0), the IC50 came to 7.64 ± 0.61 µM. In addition, the “reversibility of inhibition of β-glucuronidase” value in the assay with β-glucuronidase is given as “irreversible”.

Consider `CCCCC(CC)COC(=O)c1ccccc1C(=O)OCC(CC)CCCC` (stereo not shown) [DEHP, di-2-(ethylhexyl) phthalate], for which the estrogenic potency in the assay on estrogenic potency is given as 10^–7.

With `CC(=O)OO` [PAA, peracetic acid], in the assay on arylsulfatase, the “type of inhibition of arylsulfatase” value is listed as “noncompetitive” and the “reversibility of inhibition of arylsulfatase” value was “reversible”. In addition, the “inhibition of arylsulfatase at pH 8 (in words)” value in the assay with arylsulfatase (pH 8, concentration below 1 mM) is given as “nearly no inhibition”. The “type of inhibition of β-glucuronidase” value in the assay with β-glucuronidase (Lineweaver–Burk plot) is listed as “noncompetitive”. The “reversibility of inhibition of β-glucuronidase” value with β-glucuronidase is “reversible”. In addition, in the assay with β-glucuronidase (pH 7.0, tested up to 1000 μM), the “maximum inhibition degree on β-glucuronidase” value is “about 60%”.

As for `OO` [H2O2, hydrogen peroxide], in the assay on arylsulfatase, the “type of inhibition of arylsulfatase” value was “competitive” and the “reversibility of inhibition of arylsulfatase” value is listed as “reversible”. Besides, in the assay with arylsulfatase (pH 8), the “inhibition of arylsulfatase under weak alkaline condition (in words)” value is recorded as “reduced inhibition”. Also, the “differences in the inhibition of arylsulfatase across pH (in words)” value in the assay on arylsulfatase (pH range of 5–7) is “no significant differences”. In addition, in the assay on β-glucuronidase (pH 7.0, tested 1-10,000 μM), the “inhibition on β-glucuronidase (in words)” value is “no inhibition”.

As for `[Cd]` [cadmium], the “estrogenic potency (in words)” value with estrogenic potency was “no estrogenic potency at all”.
